Laboratory results: ChEMBL document CHEMBL4007396, “New diphenylmethane derivatives as peroxisome proliferator-activated receptor alpha/gamma dual agonists endowed with anti-proliferative effects and mitochondrial activity” (Eur J Med Chem, 2017)
pKd: −log10 of the molar value. Calls of active or inactive are those of the source. The calls are words filed in the database; no cut-off is given here.

Tests used:
[1] = target: T1, Peroxisome proliferator-activated receptor delta (Homo sapiens, UniProt Q03181); assay: Binding affinity to PPARdelta (unknown origin) assessed as kinetic dissociation constant by SPR assay
T1 sequence (Q03181 whole entry): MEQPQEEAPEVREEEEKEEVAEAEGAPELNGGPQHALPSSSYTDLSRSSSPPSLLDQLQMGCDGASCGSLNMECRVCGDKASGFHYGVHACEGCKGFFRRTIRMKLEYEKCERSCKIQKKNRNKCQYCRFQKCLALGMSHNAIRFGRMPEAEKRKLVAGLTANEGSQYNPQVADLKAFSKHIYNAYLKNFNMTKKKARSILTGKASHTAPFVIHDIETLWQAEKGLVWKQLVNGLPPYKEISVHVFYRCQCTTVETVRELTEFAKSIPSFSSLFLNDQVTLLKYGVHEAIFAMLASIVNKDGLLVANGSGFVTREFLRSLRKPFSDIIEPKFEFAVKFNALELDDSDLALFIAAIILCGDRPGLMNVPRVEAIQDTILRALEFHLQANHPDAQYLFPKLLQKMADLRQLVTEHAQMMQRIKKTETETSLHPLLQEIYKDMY

[2] = target: T2, Peroxisome proliferator-activated receptor alpha (Homo sapiens) (UniProt Q07869); assay: Agonist activity at PPARalpha in human HepG2 cells assessed as increase in CPT1 protein expression level at 1 uM after 48 hrs by Western blot method; type: cell-based
T2 sequence (whole entry): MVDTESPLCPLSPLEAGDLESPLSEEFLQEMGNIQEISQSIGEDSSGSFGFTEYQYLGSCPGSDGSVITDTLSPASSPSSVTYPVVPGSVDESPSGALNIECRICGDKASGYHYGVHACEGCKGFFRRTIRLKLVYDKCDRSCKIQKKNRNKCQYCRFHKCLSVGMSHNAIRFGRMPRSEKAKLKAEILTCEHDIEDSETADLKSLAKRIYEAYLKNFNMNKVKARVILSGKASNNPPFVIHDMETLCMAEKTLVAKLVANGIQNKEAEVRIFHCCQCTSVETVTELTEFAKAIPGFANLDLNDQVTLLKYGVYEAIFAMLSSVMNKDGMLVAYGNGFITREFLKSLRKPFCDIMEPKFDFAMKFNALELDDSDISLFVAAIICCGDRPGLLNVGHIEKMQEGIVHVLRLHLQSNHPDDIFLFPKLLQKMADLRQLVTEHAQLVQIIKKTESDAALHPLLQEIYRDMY
Outline: (§1)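 HepG2 serum-depleted 24 h, then treated 48 h with 1 μM compound (Wy-14,643 at 50 μM as reference). Nitrocellulose immunoblots probed for CAC, CPT1 or PPARα with β-actin loading control, chemiluminescent detection; band densitometry expressed as fold change versus untreated cells; three independent experiments.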

[3] = target: T3, Peroxisome proliferator-activated receptor alpha (Homo sapiens, UniProt Q07869); assay: Binding affinity to PPARalpha (unknown origin) assessed as thermodynamic dissociation constant by SPR assay; details: read-out: Kd
T3 sequence (Q07869 whole entry): T2 sequence (whole entry)

[4] = target: T1, Peroxisome proliferator-activated receptor delta; assay: Binding affinity to PPARdelta (unknown origin) assessed as thermodynamic dissociation constant by SPR assay
[5] = target: T2, Peroxisome proliferator-activated receptor alpha (Homo sapiens); assay: Agonist activity at PPARalpha in human HepG2 cells assessed as increase in mitochondrial mass at 1 uM by CellLight Mitochondria-GFP staining based fluorescent microscopic method relative to control; type: cell-based
Outline: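 Serum-free HepG2 at 60% confluence transduced with Mitochondria-GFP BacMam 2.0 (50 particles/cell) and given 1 μM compound or 50 μM Wy-14,643 for 24 h. Imaged at 20x with GFP filters (ex 485/em 535 nm); separately, SDS/Tris pH 7.5 lysates read at ex 475, em 500-550 nm. Mean ± SD of three experiments, ANOVA/Bonferroni.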

HT-29 [6] = assay: Growth inhibition of human HT-29 cells assessed as cell vitality at 5 uM up to 72 hrs by hemocytometry relative to control; type: functional; parameters: scale not given: the % may be the effect or the level left
Outline: (§2)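 Exponentially growing HT-29 colon adenocarcinoma cells (D-MEM, 10% FBS, 37 °C, 5% CO2) exposed to vehicle (DMSO, final <0.1%) or 1, 5 and 10 μM compound in 10% FBS medium for 24, 48 and 72 hs; cells washed, trypsinized and counted by Bürker hemocytometer, three counts per well. Viability relative to vehicle; mean ± SD of three independent experiments in duplicate.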

HT-29 [7] = assay: Growth inhibition of human HT-29 cells assessed as cell vitality at 10 uM after 48 hrs by hemocytometry relative to control; type: functional; parameters: scale not given: the % may be the effect or the level left; outline: as §2
[8] = target: T4, Peroxisome proliferator-activated receptor gamma (Homo sapiens, UniProt P37231); assay: Binding affinity to PPARgamma (unknown origin) assessed as kinetic dissociation constant by SPR assay
T4 sequence (P37231 whole entry): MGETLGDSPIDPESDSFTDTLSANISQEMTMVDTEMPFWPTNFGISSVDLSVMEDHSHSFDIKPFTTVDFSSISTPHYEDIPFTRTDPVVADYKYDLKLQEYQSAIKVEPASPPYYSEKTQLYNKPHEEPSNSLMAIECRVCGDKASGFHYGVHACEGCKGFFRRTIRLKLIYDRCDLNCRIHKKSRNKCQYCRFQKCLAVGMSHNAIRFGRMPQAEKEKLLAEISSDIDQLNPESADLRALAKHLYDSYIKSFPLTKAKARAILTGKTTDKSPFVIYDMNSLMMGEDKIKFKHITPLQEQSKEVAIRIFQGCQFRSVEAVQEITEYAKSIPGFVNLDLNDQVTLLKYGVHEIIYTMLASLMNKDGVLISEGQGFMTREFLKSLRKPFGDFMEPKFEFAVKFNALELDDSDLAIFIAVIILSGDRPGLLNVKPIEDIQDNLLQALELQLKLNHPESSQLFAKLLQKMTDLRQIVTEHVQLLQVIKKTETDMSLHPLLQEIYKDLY

[9] = target: T2, Peroxisome proliferator-activated receptor alpha (Homo sapiens); assay: Agonist activity at PPARalpha assessed as induction of positive regulatory loop based receptor transcriptional activation by measuring upregulation of PPARalpha protein expression level in human HepG2 cells at 1 uM after 48 hrs by Western blot method; type: cell-based; outline: as §1
[10] = Growth inhibition of HEK293T cells assessed as cell vitality at 10 uM after 48 hrs by hemocytometry relative to control; type: cell-based, HEK-293T; details: human, read-out: Activity
Outline: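 HEK293T grown in DMEM with 10% FBS, penicillin-streptomycin and L-glutamine, exposed 48 h to 10 μM compound (DMSO under 0.1% final) alongside HT-29. Cells trypsinized and counted on a Bürker hemocytometer, three counts per well; viability relative to vehicle-treated cells; three independent experiments in duplicate, mean ± SD.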

HT-29 [11] = assay: Growth inhibition of human HT-29 cells assessed as cell vitality at 5 to 10 uM up to 72 hrs by hemocytometry relative to control; type: functional; parameters: scale not given: the % may be the effect or the level left; outline: as §2

Compound | Kd [1] | Activity [2] | pKd [3] | Kd [4] | Activity [5] | Activity (HT-29 [6]) | Activity (HT-29 [7]) | Kd [8] | Activity [9] | viability at 48 h, 10 µM [10] | Activity (HT-29 [11])
C[C@H](Oc1ccc(Cc2ccc(OCc3coc(-c4ccccc4)n3)cc2)cc1)C(=O)O | Not Active | Active | 9.12 | Not Active | 30% | 45% | 40% | 0.099 s⁻¹ | Active | 75% | 
C[C@@H](Oc1ccc(Cc2ccc(OCc3coc(-c4ccccc4)n3)cc2)cc1)C(=O)O | Not Active | Active | 9.07 | Not Active | 30% |  |  | 0.095 s⁻¹ | Active |  | 40 - 60%
